ChEMBL document CHEMBL1125718, “Synthesis and biological evaluation of dipeptidyl and tripeptidyl polyoxin and nikkomycin analogues as anticandidal prodrugs” (1991)
In brackets after ≈: the same amount, converted by molar mass.

How the values were obtained:
[1] = tested on: Candida albicans; assay: Compound was tested for its lowest concentration at which growth of H-317 strain of Candida albicans was clearly inhibited.; assay type: functional
[2] = tested on: Candida albicans; assay: Compound was tested for its lowest concentration at which growth of 124N5 strain of Candida albicans was clearly inhibited.; assay type: functional
[3] = tested on: Candida albicans; assay: Compound was tested for percent inhibition of transport of (Met)3 into Candida albicans H-317.; set-up: concentration or dose not given beside the values
[4] = target: Chitin synthase 1 (Candida albicans) (UniProt P23316); assay: Compound was tested for its ability to inhibit chitin synthetase using Candida albicans strain H-317.; assay type: functional
Chitin synthase 1 (Candida albicans), sequence (P23316 whole entry, looked up): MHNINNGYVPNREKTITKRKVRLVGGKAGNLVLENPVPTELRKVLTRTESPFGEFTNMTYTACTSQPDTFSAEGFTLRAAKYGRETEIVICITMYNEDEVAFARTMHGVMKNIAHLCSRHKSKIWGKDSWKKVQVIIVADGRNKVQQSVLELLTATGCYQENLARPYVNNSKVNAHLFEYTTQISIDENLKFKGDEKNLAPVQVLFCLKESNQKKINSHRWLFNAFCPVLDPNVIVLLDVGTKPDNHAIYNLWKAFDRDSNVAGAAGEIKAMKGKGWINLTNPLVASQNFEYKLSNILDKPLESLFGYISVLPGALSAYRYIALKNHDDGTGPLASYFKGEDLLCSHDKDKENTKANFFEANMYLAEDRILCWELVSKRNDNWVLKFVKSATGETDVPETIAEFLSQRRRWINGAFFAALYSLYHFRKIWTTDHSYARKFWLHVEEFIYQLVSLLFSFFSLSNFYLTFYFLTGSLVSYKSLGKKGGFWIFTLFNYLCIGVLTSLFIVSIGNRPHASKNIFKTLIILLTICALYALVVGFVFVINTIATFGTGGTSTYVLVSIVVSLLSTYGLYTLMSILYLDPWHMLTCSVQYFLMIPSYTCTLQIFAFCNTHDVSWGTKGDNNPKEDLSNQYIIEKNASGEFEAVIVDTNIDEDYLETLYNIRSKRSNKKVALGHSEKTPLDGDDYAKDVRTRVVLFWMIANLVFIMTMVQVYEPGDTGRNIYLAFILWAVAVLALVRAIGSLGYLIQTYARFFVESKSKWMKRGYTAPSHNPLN
Outline: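 Mixed membrane fraction from C. albicans H-317 was used as the source of total chitin synthetase. Activity was measured with and without polyoxin compounds as N-acetylglucosamine incorporation into chitin. The value is the concentration giving 50% inhibition.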

[5] = tested on: Candida albicans; assay: Compound was tested for rate of hydrolysis (percent hydrolyzed per 10 min) by cell extract from Candida albicans H-317.; assay type: functional
Outline: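 Antibiotic (0.5 mg in H2O–DMSO 50:50) was mixed with cell extract of C. albicans H-317 (3.75 mg protein/mL) and incubated at 36 °C. Portions were withdrawn every 20 min and analysed directly by TLC and HPLC. Nle-UPOC served as control.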

[6] = tested on: Candida albicans; assay: Compound was tested for its lowest concentration at which growth of 124 strain of Candida albicans was clearly inhibited.; assay type: functional
[7] = tested on: Candida albicans; assay: (§1) Compound was tested for percent inhibition of transport of (Leu)2 into Candida albicans H-317.; assay type: functional; set-up: concentration or dose not given beside the values
Outline: (§2)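 Uptake of labeled dileucine was measured with analogues added at 10-fold the molar concentration of the transport substrate. Samples were taken at 0, 1, 2, 3 and 4 min, collected on prewet 0.45 µm filters and washed twice with cold water. Rate was expressed as nmol peptide per mg dry-weight cells per min.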

[8] = tested on: Candida albicans; assay: Compound was tested for percent inhibition of transport of (Met)3 into Candida albicans H-317.; set-up: concentration or dose not given beside the values; remark: listed apart in the source
[9] = tested on: Candida albicans; assay: as §1; assay type: functional; outline: as §2
[10] = tested on: Candida albicans; assay: Compound was tested for percent inhibition of transport of (Met)3 into Candida albicans H-317.

SMILES	MIC [1]	MIC [2]	Transport inhibition [3]	ID50 [4]	Hydrolysis [5]	MIC [6]	Transport inhibition [7]	Transport inhibition [8]	Transport inhibition [9]	Transport inhibition [10]
CCCCCCCC(=O)NCCCC[C@H](NC(=O)[C@@H](N)CCCCNC(=O)CCCCCCC)C(=O)N[C@H](C(=O)O)[C@H]1OC(n2ccc(=O)[nH]c2=O)[C@H](O)[C@@H]1O (stereo partly specified)	> 666 µg/mL	> 666 µg/mL	56%	80 µg/mL (≈ 101 µM)	0	> 666 µg/mL	60%			
NCCOC[C@H](N)C(=O)N[C@H](C(=O)O)[C@H]1O[C@@H](n2ccc(=O)[nH]c2=O)[C@H](O)[C@@H]1O	> 1000 µg/mL	> 1000 µg/mL		100 µg/mL (≈ 240 µM)	0	> 1000 µg/mL	58%	0%		
CCCCCCCC(=O)NCCCC[C@H](NC(=O)[C@@H](N)CC(C)C)C(=O)N[C@H](C(=O)O)[C@H]1OC(n2ccc(=O)[nH]c2=O)[C@H](O)[C@@H]1O (stereo partly specified)	> 666 µg/mL	> 666 µg/mL	32%	50 µg/mL (≈ 76.4 µM)	0	> 666 µg/mL	0%			
C[C@@H]([C@H](N)C(=O)N[C@H](C(=O)O)[C@H]1O[C@@H](n2ccc(=O)[nH]c2=O)[C@H](O)[C@@H]1O)[C@H](O)c1ccc(O)cn1 [NIKKOMYCIN]	20 µg/mL (≈ 40.4 µM)	666 µg/mL (≈ 1340 µM)		0.3 µg/mL (≈ 0.606 µM)	0	10 µg/mL (≈ 20.2 µM)	80%	20%		
CC(C)C[C@H](N)C(=O)N[C@H](C(=O)N[C@H](C(=O)O)[C@H]1OC(n2cc(C=O)nc2O)[C@H](O)[C@@H]1O)[C@H](C)[C@H](O)c1ccc(O)cn1 (stereo partly specified)	166 µg/mL (≈ 273 µM)	333 µg/mL (≈ 547 µM)	22%	30 µg/mL (≈ 49.3 µM)	33	83 µg/mL (≈ 136 µM)	0%			
CC(C)C[C@H](N)C(=O)N[C@H](C(=O)N[C@H](C(=O)O)[C@H]1OC(n2ccc(=O)[nH]c2=O)[C@H](O)[C@@H]1O)[C@H](C)[C@H](O)c1ccc(O)cn1 (stereo partly specified)	> 666 µg/mL	> 666 µg/mL		100 µg/mL (≈ 164 µM)	33	666 µg/mL (≈ 1090 µM)	0%	28%		
NC(Cc1cccc(F)c1)C(=O)O (racemic) [M-FLUOROPHENYLALANINE]	> 1000 µg/mL	> 1000 µg/mL				> 1000 µg/mL				
CC(C)C[C@H](N)C(=O)N[C@H](C(=O)N[C@H](C(=O)O)[C@H]1OC(n2cc(CO)c(=O)[nH]c2=O)[C@H](O)[C@@H]1O)[C@H](O)[C@@H](O)COC(N)=O (stereo partly specified)	333 µg/mL (≈ 537 µM)	666 µg/mL (≈ 1070 µM)		20 µg/mL (≈ 32.2 µM)	5	333 µg/mL (≈ 537 µM)	0%	27%		
NC(=O)OC[C@H](O)[C@@H](O)[C@H](N)C(=O)N[C@H](C(=O)O)[C@H]1O[C@@H](n2cc(CO)c(=O)[nH]c2=O)[C@H](O)[C@@H]1O [POLYOXIN B]	40 µg/mL (≈ 78.8 µM)	166 µg/mL (≈ 327 µM)		0.8 µg/mL (≈ 1.58 µM)		20 µg/mL (≈ 39.4 µM)	0%	0%		
COC(=O)/C=C/C(=O)NC[C@H](N)C(=O)N[C@H](C(=O)O)[C@H]1O[C@@H](n2ccc(=O)[nH]c2=O)[C@H](O)[C@@H]1O	250 µg/mL (≈ 515 µM)	1000 µg/mL (≈ 2060 µM)	0%	100 µg/mL (≈ 206 µM)	0	500 µg/mL (≈ 1030 µM)	7%			
CCCCCCCC(=O)NCCCC[C@H](N)C(=O)N[C@H](C(=O)O)[C@H]1O[C@@H](n2ccc(=O)[nH]c2=O)[C@H](O)[C@@H]1O	> 666 µg/mL	> 666 µg/mL		0.5 µg/mL (≈ 0.923 µM)	0	666 µg/mL (≈ 1230 µM)			50%	10%
N[C@@H](Cc1cccc(F)c1)C(=O)N[C@H](C(=O)O)[C@H]1O[C@@H](n2ccc(=O)[nH]c2=O)[C@H](O)[C@@H]1O	> 1000 µg/mL	> 1000 µg/mL		2 µg/mL (≈ 4.42 µM)	33	> 1000 µg/mL	6%	0%		
C[C@@H]([C@H](N)C(=O)N[C@H](C(=O)O)[C@H]1O[C@@H](n2cc(C=O)nc2O)[C@H](O)[C@@H]1O)[C@H](O)c1ccc(O)cn1	5 µg/mL (≈ 10.1 µM)	333 µg/mL (≈ 672 µM)	30%	0.1 µg/mL (≈ 0.202 µM)	0	2.5 µg/mL (≈ 5.05 µM)	90%			
